The subject of one series is SK-OV-3. As to the kind of experiment: Cytotoxicity against human SK-OV-3 cells assessed as reduction in cell viability incubated for 24 hrs by MTS assay. The settings on record: dose 0.25-1.25 µM, DDE = dose-dependent effect. The format is functional, cell-based. The essentials:
(§1)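 Ovarian lines seeded 5,000 cells/well, attached overnight, treated 24 h in complete medium (DMSO ≤0.2%); MTS reagent 1:10 in fresh RPMI 2–4 h, absorbance 490 nm; triplicate, % of DMSO-treated cells.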
In general terms: Formazan colour is commonly taken as a measure of viable cells.

Series [1] concerns Mus musculus. Nature of the series: Downregulation of VDR expression in tumor of NSG mouse xenografted with human SK-OV-3 cells at 10 mg/kg, ip by confocal microscopy based immunohistochemistry analysis. The format is functional, organism-based. For orientation: Xenograft models place foreign cells or tissue in a host animal.
In another series the test system is BXPC-3. As to the kind of experiment: Anti-tumor activity against human BXPC-3 cells xenografted in NSG mouse assessed as reduction in tumor growth at 10 mg/kg, ip measured on day 18. Format: functional, organism-based. The settings on record: time 18.0 day. The essentials:
(§2)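 NSG mice implanted subcutaneously with 1 million D283, PANC-1 or BXPC-3 cells in matrigel/DMEM 1:1; once palpable, 10 mg/kg IP M–F vs vehicle; volume (length × width2)[…], % change; endpoint 2000 mm3; tumors excised and weighed; unpaired t-test.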

For series [2], the system named is Tumor cell line. Nature of the series: Cytotoxicity against tumor cells in TH-MYCN +/+ transgenic neuroblastoma 129x1/SvJ.Tg (TH-MYCN)41Waw/Nci mouse model assessed as reduction in viability of tumor spheres measured after 3 days by light microscopy. The format is functional, cell-based. Conditions: dose 1-4 µM, time 3.0 day, DDE = dose-dependent effect. The essentials:
(§3)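 Tumor cells mechanically dissociated from tumors of three homozygous TH-MYCN mice, grown as spheres in RPMI1640 with 20% FBS, 2-mercaptoethanol, pyruvate and NEAA; treated 3 days; viability by MTS; spheres imaged by light microscopy.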

Series [3] relates to Tumor cell line. Nature of the series: Cytotoxicity against tumor cells in TH-MYCN +/+ transgenic neuroblastoma 129x1/SvJ.Tg (TH-MYCN)41Waw/Nci mouse model assessed as reduction in cell viability at 0.1 to 10 uM measured after 3 days by MTS assay. Format: functional, cell-based. Conditions: dose 0.1-10 µM, time 3.0 day. The essentials: as §3
Series [4] relates to D283 Med. As to the kind of experiment: Anti-tumor activity against human D283 Med cells xenografted in NSG mouse assessed as reduction in tumor volume at 10 mg/kg, ip measured on day 12. Format: functional, organism-based. Conditions: time 12.0 day. A digest of the protocol: as §2
Another series has as its system HEK-293T. Nature of the series: Cytotoxicity against HEK-293T cells assessed as inhibition of cell proliferation upto 100 uM incubated for 18 hrs by MTS assay. Format: toxicity, cell-based. The settings on record: human.
Series [5] has as its target T1, Vitamin D3 receptor (Homo sapiens) (UniProt P11473).
T1 sequence (whole entry): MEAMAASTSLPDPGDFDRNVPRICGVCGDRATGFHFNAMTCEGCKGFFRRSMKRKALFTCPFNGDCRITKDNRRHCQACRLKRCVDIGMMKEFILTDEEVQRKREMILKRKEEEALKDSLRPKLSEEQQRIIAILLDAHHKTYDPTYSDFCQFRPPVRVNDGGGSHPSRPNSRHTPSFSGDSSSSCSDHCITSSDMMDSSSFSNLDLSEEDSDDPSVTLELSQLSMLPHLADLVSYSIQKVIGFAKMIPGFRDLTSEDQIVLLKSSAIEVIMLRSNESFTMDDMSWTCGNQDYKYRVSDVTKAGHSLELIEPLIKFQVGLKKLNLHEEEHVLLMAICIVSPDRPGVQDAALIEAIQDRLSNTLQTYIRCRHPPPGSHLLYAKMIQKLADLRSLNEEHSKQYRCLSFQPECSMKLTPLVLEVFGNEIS
As to the kind of experiment: Antagonist activity at VDR in human BE2C cells assessed as reduction in cyclin-D expression at 1 uM incubated for 24 hrs by western blot analysis relative to control. Conditions: filed as antagonist. The format is cell-based. A digest of the protocol:
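BE(2)-C cells given 1 μM for 24 h; immunoblot with β-actin or α-tubulin loading control; normalized densitometry.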
(In general: A western blot detects proteins with antibodies after separation by electrophoresis.)

Series [6] is described as follows: Toxicity in TH-MYCN +/+ transgenic neuroblastoma 129x1/SvJ.Tg (TH-MYCN)41Waw/Nci mouse model assessed as effect on CD11b+ cells population at 10 mg/kg, ip qd by flow cytometry. The settings on record: in vivo. The format is organism-based. A digest of the protocol: (§4)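 Immune cells isolated from TH-MYCN tumor-bearing mice treated with vehicle or compound; CD45+, CD4+, CD8+, macrophage, patrolling monocyte/DC and CD11b+ populations quantified by flow cytometry with characterized markers.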

The test system of a further series is PANC-1. Nature of the series: Anti-tumor activity against human PANC-1 cells xenografted in NSG mouse assessed as reduction in tumor growth at 10 mg/kg, ip measured on day 12. The settings on record: time 12.0 day. The format is functional, organism-based. The essentials:
as §2

Series [7] deals with D283 Med. Nature of the series: Anti-tumor activity against human D283 Med cells xenografted in NSG mouse assessed as reduction in tumor size at 10 mg/kg, ip measured on day 12. The format is functional, organism-based. Conditions: time 12.0 day. The essentials: as §2
In a further series the test system is Caov-3 cell line. As to the kind of experiment: Cytotoxicity against human Caov-3 cell line assessed as reduction in cell viability incubated for 24 hrs by MTS assay. Format: functional, cell-based. Conditions: dose 0.25-1.25 µM, DDE = dose-dependent effect. The essentials:
as §1

The next series relates to SH-SY5Y. Nature of the series: Cytotoxicity against human SH-SY5Y cells assessed as reduction in cell viability incubated for 48 hrs by MTS assay. Format: functional, cell-based. Conditions: dose 0.1-10 µM, DDE = dose-dependent effect. The essentials: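 Neuroblastoma lines seeded 5,000 cells/well, attached overnight, treated 48 h in complete medium (DMSO ≤0.2%); MTS reagent 1:10 in fresh RPMI 2–4 h, absorbance 490 nm.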

Series [8] in a line: Downregulation of VDR expression in human BE2C cells at 1 uM incubated for 24 hrs by western blot analysis relative to control. The format is functional, BE(2)-C. The essentials: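 BE(2)-C neuroblastoma cells were treated for 24 h and immunoblotted for VDR, with β-actin or α-tubulin as loading control. Band intensities are reported as normalized densitometry.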
The test system of a further series is OVCAR-8. Nature of the series: Cytotoxicity against human OVCAR-8 cells assessed as reduction in cell viability incubated for 24 hrs by MTS assay. Format: functional, cell-based. The settings on record: dose 0.25-1.25 µM, DDE = dose-dependent effect. The essentials:
as §1

In a further series the test system is ES-2. Nature of the series: Anti-tumor activity against human ES2 cells xenografted in NSG mouse assessed as reduction in tumor volume at 10 mg/kg, ip measured upto 30 days. Format: functional, organism-based. The settings on record: time <= 30.0 day. A digest of the protocol: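 NSG mice, 6–8 weeks, injected subcutaneously in right flank with ES2 (250,000) or SH-SY5Y/BE(2)C (1 million) cells in cold matrigel/serum-free RPMI 1:1. Once palpable, 10 mg/kg IP M–F vs vehicle; volume (length × width2)[…]; BE(2)C and ES2 monitored alternate days; endpoint 2000 mm3; % change in volume, t-test.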

Series [9] relates to 2008. As to the kind of experiment: Induction of apoptosis in human 2008 cells assessed as cleaved PARP1 expression levels at 250 nM incubated for 18 hrs by western blot analysis (reference value: 4%). Format: functional.
The subject of series [10] is Mus musculus. As to the kind of experiment: Anti-tumor activity against tumor cells in TH-MYCN +/+ neuroblastoma 129x1/SvJ.Tg (TH-MYCN)41Waw/Nci mouse model assessed as reduction in tumor weight at 10 mg/kg, ip measured on day 7 by ultrasound imaging analysis. Format: functional, organism-based. Conditions: time 7.0 day. The essentials:
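Homozygous TH-MYCN+/+ mice (129×1/SvJ background, genotyped) with spontaneous neuroblastoma dosed IP, vehicle n = 7, 10 mg/kg n = 8, six treatments; a 100 mg/kg group got three. Tumor burden by abdominal ultrasound under 1–3% isoflurane; tumors excised and weighed at end; groups compared by t-test.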

Series [11] is described as follows: Toxicity in TH-MYCN +/+ transgenic neuroblastoma 129x1/SvJ.Tg (TH-MYCN)41Waw/Nci mouse model assessed as effect on CD45+ cells population at 10 mg/kg, ip qd by flow cytometry. Format: organism-based. Conditions: in vivo. A digest of the protocol: as §4
In a further series the test system is IGROV-1. Nature of the series: Cytotoxicity against human IGROV-1 cells assessed as reduction in cell viability incubated for 24 hrs by MTS assay. Format: functional, cell-based. Conditions: dose 0.25-1.25 µM, DDE = dose-dependent effect. The essentials: as §1
For series [12], the system named is 2008. Nature of the series: Cytotoxicity against human 2008 cells assessed as reduction in cell viability incubated for 24 hrs by MTS assay. The format is functional, cell-based. The settings on record: dose 0.25-1.25 µM, DDE = dose-dependent effect. The essentials: as §1

Calls of active or inactive are those of the source. The calls are words filed in the database; no cut-off is given here.

With `CC(C)CCC[C@@H](C)[C@H]1CC[C@@H]2[C@]1(C)CCC1[C@]23C=C[C@]2(C[C@@H](OC(=O)CBr)CC[C@]12C)n1c(=O)n(C)c(=O)n13` (stereo partly specified), the Activity entry is “Dde” with SK-OV-3; “Dde” in the series with Tumor cell line [2]; “Non-Toxic” with HEK-293T; “Non-Toxic” in series [6]; “Dde” with Caov-3 cell line; “Dde” with SH-SY5Y. In addition, the Activity result in the series on OVCAR-8 is “Dde”; in the series on 2008 [9], 22.8%; in [11], “Non-Toxic”; in the series on IGROV-1, “Dde”; with 2008 [12], “Dde”. Moreover, the inhibition result with Mus musculus [1] is “Active”. Moreover, the result in the series on BXPC-3, with Tumor cell line [3], in the series on D283 Med [4], in the series on PANC-1, with D283 Med [7] and in the series with ES-2 was Active. In the series with Mus musculus [10], the outcome was Active. The fold change (FC) in [5] amounted to 0.8; in series [8] it was 0.83.

The values are drawn from ChEMBL document CHEMBL5154854, “Identification of a Vitamin-D Receptor Antagonist, MeTC7, which Inhibits the Growth of Xenograft and Transgenic Tumors In Vivo” (J Med Chem, 2022).
